# In ChEMBL document CHEMBL2321845, “Discovery of 4-Aryl-2-benzoyl-imidazoles as tubulin polymerization inhibitor with potent antiproliferative properties” (J Med Chem, 2013):
# Calls of active or inactive are those of the source. No cut-off for these calls is given here.
# Legend:
# A-375 = assay: Cytotoxicity against human A375 cells assessed as growth inhibition after 48 hrs by SRB assay; assay type: functional, cell-based; conditions: A-375, 48 h
# In short: (§1)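 Melanoma cells from ATCC, grown in DMEM with 10% FBS at 37°C under 5% CO2. Seeded at 1000–5000 cells/well according to growth rate and exposed to a range of compound concentrations for 48 h, in three to five replicates. Cells were fixed with 10% TCA, stained with 0.4% SRB and read at 540 nm.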
# LNCaP = assay: Cytotoxicity against human LNCAP cells assessed as growth inhibition after 96 hrs by SRB assay; assay type: functional, cell-based
# In short: (§2)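 Plated at 1000–5000 cells/well depending on growth rate and treated with graded compound concentrations for 96 h, three to five replicates. Cell number was measured by SRB: 10% TCA fixation, 0.4% SRB staining, absorbance at 540 nm. IC50 relative to untreated control came from a nonlinear regression fit.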
# DU-145 = assay: Cytotoxicity against human DU145 cells assessed as growth inhibition after 96 hrs by SRB assay; assay type: functional, cell-based; conditions: Homo sapiens, DU-145, 96 h
# MDA-MB-435 = assay: Cytotoxicity against human MDA-MB-435 cells assessed as growth inhibition after 48 hrs by SRB assay; assay type: functional, cell-based; conditions: MDA-MB-435, 48 h
# [1] = Cytotoxicity against human WM164 cells assessed as growth inhibition after 48 hrs by SRB assay; assay type: functional, cell-based; conditions: WM164, 48 h
# In short: as §1, with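 “nm. IC50 (50% growth inhibition versus untreated control) was taken from nonlinear regression of % survival against concentration.” for “nm.”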
# [2] = Cytotoxicity against human MDA-MB-435/LCC6MDR1 cells assessed as growth inhibition after 48 hrs by SRB assay; assay type: functional, cell-based, MDA-MB-435/LCC6 MDR1; conditions: Homo sapiens, MDA-MB-435/LCC6 MDR1, 48 h
# PPC-1 = assay: Cytotoxicity against human PPC1 cells assessed as growth inhibition after 96 hrs by SRB assay; assay type: functional, cell-based; conditions: PPC-1, 96 h; in short: as §2
# Bos taurus = species: Bos taurus; assay: Competitive binding affinity to bovine brain tubulin after 1 hr by mass spectrometry binding assay in presence of colchicine; assay type: tissue-based
# PC-3 [3] = assay: Cell cycle arrest in human PC3 cells assessed as accumulation at G2/M phase after 24 hrs by propidium iodide staining based FACS analysis (reference value: 18%); assay type: functional
# PC-3 [4] = assay: Cytotoxicity against human PC3 cells assessed as growth inhibition after 96 hrs by SRB assay; assay type: functional, cell-based; conditions: PC-3, 96 h; in short: as §2
# Tubulin (Sus scrofa) = Tubulin (Sus scrofa) (UniProt P02554+P02550); assay: Inhibition of pig brain tubulin polymerization measured every 1 min for 40 mins by microplate reader analysis
# Chain of Tubulin (Sus scrofa) (P02550 whole entry, looked up): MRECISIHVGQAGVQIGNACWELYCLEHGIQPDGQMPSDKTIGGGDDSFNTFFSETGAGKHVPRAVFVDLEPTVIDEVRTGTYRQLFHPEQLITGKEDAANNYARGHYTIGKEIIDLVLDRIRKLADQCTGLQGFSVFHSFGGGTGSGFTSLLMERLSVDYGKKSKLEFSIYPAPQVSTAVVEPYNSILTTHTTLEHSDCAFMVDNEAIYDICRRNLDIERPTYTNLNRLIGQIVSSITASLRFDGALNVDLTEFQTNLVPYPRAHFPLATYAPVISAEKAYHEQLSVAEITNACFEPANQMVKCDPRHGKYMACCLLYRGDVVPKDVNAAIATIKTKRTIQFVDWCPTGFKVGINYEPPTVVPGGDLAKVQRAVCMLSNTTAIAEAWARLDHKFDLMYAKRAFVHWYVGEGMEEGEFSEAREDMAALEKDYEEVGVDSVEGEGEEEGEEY
# Chain of Tubulin (Sus scrofa) (P02554 whole entry, looked up): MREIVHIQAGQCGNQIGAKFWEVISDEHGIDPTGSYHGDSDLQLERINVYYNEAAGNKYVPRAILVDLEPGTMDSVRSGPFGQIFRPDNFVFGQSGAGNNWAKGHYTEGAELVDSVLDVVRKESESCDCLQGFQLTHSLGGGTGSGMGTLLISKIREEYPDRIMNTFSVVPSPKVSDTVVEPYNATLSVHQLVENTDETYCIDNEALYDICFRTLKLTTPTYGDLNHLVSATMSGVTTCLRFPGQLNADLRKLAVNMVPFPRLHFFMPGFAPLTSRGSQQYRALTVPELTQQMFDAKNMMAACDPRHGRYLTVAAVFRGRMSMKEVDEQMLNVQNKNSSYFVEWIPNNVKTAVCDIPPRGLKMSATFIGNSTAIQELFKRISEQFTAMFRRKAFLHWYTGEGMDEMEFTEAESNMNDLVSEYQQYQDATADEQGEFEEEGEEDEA
# In short: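 Polymerization was followed with a fluorescence-enhanced tubulin polymerization assay kit.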
# [5] = Resistance index, ratio of IC50 for human MDA-MB-435/LCC6 MDR1 cells to IC50 for human MDA-MB-435 cells; assay type: functional
SMILES,Activity (Bos taurus),inhibition (Tubulin (Sus scrofa)),IC50 (A-375) [µM],IC50 (LNCaP) [µM],IC50 (DU-145) [µM],IC50 (MDA-MB-435) [µM],IC50 [1] [µM],IC50 [2] [µM],IC50 (PPC-1) [µM],Activity (PC-3 [3]),Activity (PC-3 [3]; record 2),IC50 (PC-3 [4]) [µM],Ratio IC50 [5]
COc1cc(C(=O)c2nc(-c3ccccc3)cn2-c2ccccn2)cc(OC)c1OC,Active,,0.014,0.02,0.037,0.011,0.006,0.015,0.008,,,,
COc1cc(C(=O)c2nc(-c3ccc(Br)cc3)c[nH]2)cc(OC)c1OC,,,0.029,0.015,0.066,0.058,0.031,0.043,,Dose-dependent effect,<=70%,0.033,
CCn1cc(-c2ccccc2)nc1C(=O)c1cc(OC)c(OC)c(OC)c1,,,0.028,0.029,0.066,0.026,0.016,0.033,,Dose-dependent effect,<=70%,0.025,
COc1cc(C(=O)c2nc(-c3ccccc3)cn2C)cc(OC)c1OC,,Active,0.009,,0.026,0.016,0.033,0.018,0.013,Dose-dependent effect,<=70%,0.016,
COc1cc(C(=O)c2nc(-c3ccc(C(F)(F)F)cc3)c[nH]2)cc(OC)c1OC,,,0.123,0.047,0.21,0.12,0.143,0.175,0.074,,,0.093,0.8

# Now from value to molecule, other results behind:
Activity (Bos taurus),inhibition (Tubulin (Sus scrofa)),SMILES,IC50 (A-375) [µM],IC50 (LNCaP) [µM],IC50 (DU-145) [µM],IC50 (MDA-MB-435) [µM],IC50 [1] [µM],IC50 [2] [µM],IC50 (PPC-1) [µM],Activity (PC-3 [3]),Activity (PC-3 [3]; record 2),IC50 (PC-3 [4]) [µM],Ratio IC50 [5]
inactive,Dose-dependent effect,CC[C@]1(O)C[C@@H]2CN(CCc3c([nH]c4ccccc34)[C@@](C(=O)OC)(c3cc4c(cc3OC)N(C)[C@H]3[C@@](O)(C(=O)OC)[C@H](OC(C)=O)[C@]5(CC)C=CCN6CC[C@]43[C@@H]65)C2)C1,,,,,,,,,,,
Active,Active,COc1cc(C(=O)c2nc(-c3ccccc3)c[nH]2)cc(OC)c1OC,0.009,0.006,0.022,0.024,0.014,0.011,0.013,Dose-dependent effect,<=70%,0.014,0.5
